# Assay outcomes as filed in PubChem.
# Hits are enriched below; roughly 1.3% of the tested compounds scored in any of these assays.
# C-LANA FP = inhibitors of KSHV C-LANA binding to DNA, primary screen, biochemical, fluorescence polarization, FAM-LBS DNA, MBP-C-LANA, single point. Kaposi's sarcoma herpesvirus LANA C-terminal domain (residues 932-1162) DNA binding. inhibition, % at 9 µM. hit rate 0.078% among 340,000;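 active = highest replicate inhibition at or above 60% at 9 µM, even if other replicates fall short; inactive = all replicates below 60% inhibition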;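 also: 0% = neutral control wells and 100% = 4 µM acridine orange control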
# GRK2 inh = compounds blocking aptamer binding on GRK2 – biochemical, human GRK2, bead flow cytometry, HTS, primary screen; Beta-adrenergic receptor kinase 1 (Homo sapiens), P25098; FAM-aptamer displacement from GRK2; inhibition of aptamer binding, % at 10 µM; hit rate 0.59% among 330,000;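 active = inhibition of aptamer binding above 40%, roughly 3 SD of noise, on plates passing a quality check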;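 also: median bead fluorescence of bound FAM aptamer so fluorescent compounds give negative values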
# T cell HTS = modulators of CD8 T cell-vesicle binding, primary screen, mouse 2C CD8+ T cells, flow cytometry; 2C CD8+ T cell-vesicle binding; hits give low values; response (vesicle binding), % at 7 µM; AID 2052, 2009; hit rate 0.068% among 330,000;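 active = response, share of CD8 T cells binding vesicles, and their 90th percentile fluorescence all below set limits, cut at about 80% in these data, passing the limit was not always enough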;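 also: values below 100% mean blocked vesicle binding to the CD8+ T cells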
#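 Also added: QL9-peptide-loaded Drosophila micro-vesicles bearing Ld, ICAM-1 and B7-1; Test system: purified 2C TCR transgenic mouse naive CD8+ T cells; Measured by: cytometric PE anti-B7-1 and Alexa647 anti-CD8 signals after 1% paraformaldehyde fixation; Timing: binding step 1.5 h, 37 °C, antibody labelling 20 min, ice.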
# Keap1 Nrf2 FP = Keap1-Nrf2 protein-protein interaction inhibitors, primary screen, biochemical, fluorescence polarization, single point; Keap1 Kelch-Nrf2 peptide fluorescence polarization, 1536-well; inhibition, % at 9.4 µM; hit rate 0.15% among 340,000; AID 504523, 2011; in the data active = inhibition above about 12%; inconclusive = no clear call, values can overlap the other calls; inactive = below about 7.3%;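 also: human Keap1 Kelch domain with fluorescein labeled Nrf2 9mer peptide probe; 0% = neutral control wells and 100% = peptide positive control; higher means more block of Keap1 binding to Nrf2 peptide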
# MEX-5 binding = MEX-5 zinc finger RNA-binding disruptors – biochemical, C. elegans, fluorescence polarization, MLPCN library, primary screen; activity score (negative = inhibition of binding), % at 10 µM; MEX-5/FITC-TCR2 RNA binding; hits give low values; hit rate 0.38% among 300,000;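 active = inhibition past about -25% in most replicates, and total fluorescence under double the plate's negative control median, limit read from the data; inconclusive = replicates evenly split on the limit, or fluorescence at least double controls; inactive = too little inhibition in most replicates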;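 also: 0% = DMSO and -100% = 5 µM competing unlabeled TCR2 RNA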
# EBV gp42 block = Epstein-Barr virus gp42 inhibitors, primary screen, biochemical, uHTS, fluorescence polarization; hit rate 0.42% among 220,000; Glycoprotein 42 (Epstein-Barr virus (strain AG876)), Q1HVG2; inhibition, % (tested at 21.74 µM); Fluorescence polarization binding assay, mP read-out; in the data active = inhibition above about 50%
# Target sequence (Q1HVG2 whole entry, looked up): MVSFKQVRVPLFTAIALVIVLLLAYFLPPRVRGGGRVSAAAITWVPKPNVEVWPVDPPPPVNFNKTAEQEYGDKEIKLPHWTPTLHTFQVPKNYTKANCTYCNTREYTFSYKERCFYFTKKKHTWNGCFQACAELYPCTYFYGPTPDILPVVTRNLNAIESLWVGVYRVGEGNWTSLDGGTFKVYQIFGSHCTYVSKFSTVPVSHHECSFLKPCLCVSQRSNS
# * = called active by the depositor; ? = inconclusive; . = no result shown.
SMILES,C-LANA FP,GRK2 inh,T cell HTS,Keap1 Nrf2 FP,MEX-5 binding,EBV gp42 block
Cc1nnc(SC(C)C(=O)Nc2sc3c(c2C#N)CCCC3)[nH]c1=O (stereo unspecified),-2,0,525,1,0,.
Cc1cc(=O)n2[nH]c(=O)c(N=Nc3ccccc3)c2[nH]1,-2,0,248,-12,-82*,-9
CCOC(=O)c1ccc2ncc(C(=O)OCC)c(NCCN3CCOCC3)c2c1,0,1,359,-1,0,.
CCN(CC)C(=O)[C@H]1C[C@H](CC(=O)NCc2ccco2)C(=O)N2CCc3c([nH]c4cc(CCC(=O)N(C)C)ccc34)[C@]12C,1,51*,.,-4,.,.
O=C(OC1CCCCC1)c1ccc2c(c1)C1C=CCC1C(C(=O)O)N2 (stereo unspecified),.,.,.,.,.,88*
COc1ccccc1NC(=O)c1sc2nc(Cc3ccccc3)cc(C(F)(F)F)c2c1N,7,0,127,6,-143*,74*
O=C(/C=C/c1cccs1)NNC(=O)c1ccccc1,-1,10,31*,-4,.,.
NS(=O)(=O)c1ccc(CCNC(=O)C2CCN(S(=O)(=O)c3cccc4cccnc34)CC2)cc1,-1,2,54*,0,1,.
CC1=CC(=O)c2c(O)ccc(O)c2C1=O,.,46*,195,.,.,116*
CC1=C(C(=O)N2CCOCC2)C(c2cccs2)NC(=O)N1 (stereo unspecified),1,0,269,-3,-5,-19
Cc1cc(O)c(-c2cc(O)c(C)cc2O)cc1O,-2,1,112,0,-80*,-20
Cc1ccc(-c2cc(C(=O)N3CCCc4ccccc43)c3ccccc3n2)cc1,0,1,376,-6,0,-2
Cc1ccc(S(=O)(=O)Nc2nnc(CC(C)(C)C)s2)cc1,1,1,272,1,-2,.
CCN1CCN(c2ccc(S(=O)(=O)N3CCCCC3)cc2NC(=O)c2cccc(C)c2[N+](=O)[O-])CC1,-1,0,49*,1,1,.
O=C(O)c1ccc2nc(-c3ccco3)c(-c3ccco3)nc2c1,30,.,.,5,-29*,-13
COc1cccc(CN2CCN(S(=O)(=O)c3ccc(Cl)s3)CC2)c1,-1,4,0.0*,-4,-1,.
Cc1ccc2nc(-c3ccc(O)c(O)c3)cn2c1,0,1,228,0,-48*,.
NC(=S)N/N=C/c1cccc(O)c1O,2,3,445,-4,-38*,5
Cn1c(SCc2cccc(Br)c2)nc2ccccc2c1=O,0,0,288,-1,2,.
COc1cc(-c2nc3ccc4ccccc4c3c3c2CCC3)ccc1O,0,2,310,-4,2,-2
O=C(NC1CCCCC1)C(c1ccc2ncccc2c1)N(Cc1ccc2c(c1)OCO2)C(=O)c1ccc2c(c1)OCCO2 (stereo unspecified),-2,1,136,-6,0,11
CCOc1ccccc1NC(=O)CCNS(=O)(=O)c1ccc(NC(C)=O)cc1,0,2,6,-3,-1,.
COc1cccc(-n2cc(C(=O)NCCCOC(C)C)c3ccccc3c2=O)c1,120*,2,283,-6,0,.
NC(=O)c1c(NC(=O)c2ccccc2)sc2c1CCN(Cc1ccccc1)C2,4,0,306,-17,-27*,.
Cc1cccc(C(=O)NCC(=O)OCC(=O)NCCNC(=O)COC(=O)CNC(=O)c2cccc(C)c2)c1,-1,1,825,-4,1,.
SMILES,C-LANA FP,GRK2 inh,T cell HTS,Keap1 Nrf2 FP,MEX-5 binding,EBV gp42 block
Cn1c(SCc2ccccc2)nc2c1c(=O)[nH]c(=O)n2C,2,4,269,-4,3,.
CCOc1ccc(C2CC(c3ccccc3C)n3nc(N)nc3N2)cc1 (stereo unspecified),2,1,53*,2,-9,-10
O=C(Nc1ccc(NC(=O)c2ccccc2Cl)cc1)c1cccnc1,0,3,275,1,-2,.
CCN1CCN(C(c2cccs2)C(C)NC(=O)c2cccc(OC)c2OC)CC1 (stereo unspecified),-2,2,418,1,-1,-29
N=C1S/C(=C\c2ccc(-c3cccc(Cl)c3)o2)C(=O)N1c1nccs1,1,4,592,-5,0,76*
O=C(NC1CCCC1)C1CCN(S(=O)(=O)N2CCCCC2)CC1,-2,2,213,1,0,-14
CNC(=O)CN(C1CCCCC1)S(=O)(=O)c1ccc(OC)c(Cl)c1,0,1,325,4,-1,-63
CCc1nn(CCCC(=O)N2CCC(C)CC2)c(=O)c2cc3occc3n12,-1,1,352,-2,2,.
COc1ccc(-c2nc(-n3c(C)c(C(C)=O)c(C(C)=O)c3C)sc2C)cc1,0,78*,388,-2,1,9
Cc1[nH]c2ccccc2c1C(=O)CSc1nnc(C2CC2)o1,0,0,206,2,.,.
CC(=O)Oc1ccc2c(c1)O/C(=C\c1ccncc1)C2=O,37,3,107,2,?,77*
CCc1ccc(C(=O)NNC(=O)c2ccc(=O)n(C)n2)cc1,0,0,198,-2,-30*,.
COc1ccccc1N1C(=O)C(Cl)=C(Nc2ccccc2O)C1=O,-1,.,.,-7,-29*,-19
O=C1c2ccccc2C(=O)c2[nH]c(=O)[nH]c21,-2,3,206,6,-55*,.
CCCCc1nnc(NC(=O)CN(C)S(=O)(=O)c2ccc(C)cc2)s1,2,0,248,4,0,.
O=C1NC(=S)S/C1=C\c1ccc(SCc2ccco2)o1,99*,0,459,21*,.,-53
Cc1cc2nc3ccc(N(C)C)cc3nc2cc1N,4,24,476,3,-28*,.
CNC(=O)/C(C#N)=C/c1ccc(-c2nc3ccccc3s2)o1,.,4,699,.,-67*,10
COc1ccc(C=C2C(=O)OC(C)(C)OC2=O)cc1OC,-2,2,541,-5,-50*,-4
COc1ccc(C2C=C(c3ccc(Br)s3)Nc3ncnn32)cc1OC (stereo unspecified),.,0,210,.,?,91*
Cc1ccc(S(=O)(=O)Nc2nc3ccccc3nc2Nc2cccc(S(=O)(=O)N3CCCC3)c2)cc1,0,0,290,5,-3,56*
CCOC(=O)C1=NN(C(C)=O)C2(CC(=O)N(c3cc(C)cc(C)c3)C2=O)C1 (stereo unspecified),4,100*,194,4,1,-6
Cc1ccc(C)c(NC(=O)c2cc3ccccn3n2)c1,1,1,699,-1,-1,-2
